Experiment [1] relates to Nucleic Acid. Kind of experiment: Binding affinity to poly dA/dT DNA assessed as change in melting temperature by thermal denaturation assay. The experiment is classed as nucleic-acid assay.
The test system of experiment [2] is Nucleic Acid. Kind of experiment: Binding affinity to calf thymus DNA assessed as decrease in ethidium bromide fluorescence by FID assay. It is filed as nucleic-acid assay, Bos taurus. The method in brief: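 Concentration-response FID using plate conditions as in the screen (calf thymus DNA, ethidium bromide, Tris buffer). Compound added to final 0.1-50 μM, from gravimetrically prepared stocks. FD50 taken as concentration giving 50% fluorescence decrease within each compound's achievable range; maximum %F decrease measured experimentally.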

Experiment [3] concerns Nucleic Acid. The experiment is described as follows: Binding affinity to calf thymus DNA assessed as decrease in ethidium bromide fluorescence at 10 uM by HT-FID assay. It is filed as nucleic-acid assay. To be noted: Bos taurus.
For experiment [4], the system named is Nucleic Acid. The experiment is described as follows: Binding affinity to G/C-rich DNA oligonucleotide assessed as change in melting temperature by thermal denaturation assay. The experiment is classed as nucleic-acid assay.
A short description of experiment [5]: Cytotoxicity against human SF-767 cells assessed as viable cells after 72 hrs by MTT assay. It is filed as functional. To be noted: SF767, 72 h, read-out: LC50 (the source's name). An outline of the steps:
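SF767 glioblastoma cells, 2000 per well, grown 24 h, then exposed to increasing concentrations of compound for 72 h. Viable cells read by MTT with standard protocols. Media-only blank in each treatment group as background. Run in triplicate. LC50 read graphically from plots of % surviving cells against concentration.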
A general note: Formazan colour is commonly taken as a measure of viable cells.

*1 amine or outer side, *2 acyl side, *3 side chain or, on linkers, in order; H or OH if unused. Where a SMILES comes first, the peptide text is derived from it. Bridges are numbered along the chain shown (N, C = ends). Roman numbers before positions name the chains, in order. [ ]: non-standard residue; d: D form. Actinocin(1to9) = Cc1c2oc3c(C)ccc(C(=O)[*:2])c3nc-2c(C(=O)[*:1])c(N)c1=O; NMeV = CN[C@H](C(=O)O)C(C)C; Sar = CNCC(=O)O

In general, ΔTm refers to the change in melting temperature against a reference sample. For orientation: EC50 means the concentration that produces a half-maximal response.

Turning to `Cc1c2oc3c(C)ccc(C(=O)N[C@@H]4C(=O)N[C@H](C(C)C)C(=O)N5CCC[C@H]5C(=O)N(C)CC(=O)N(C)[C@@H](C(C)C)C(=O)O[C@@H]4C)c3nc-2c(C(=O)N[C@@H]2C(=O)N[C@H](C(C)C)C(=O)N3CCC[C@H]3C(=O)N(C)CC(=O)N(C)[C@@H](C(C)C)C(=O)O[C@@H]2C)c(N)c1=O` [DACTINOMYCIN] (I: T[dV]P[Sar][NMeV] / II: T[dV]P[Sar][NMeV]; ester I:1-I:C, II:1-II:C; linker I:N-II:N via Actinocin(1to9)), the shift in melting temperature (ΔTm) is over 45 °C in the experiment on Nucleic Acid [1] and 10 °C in the experiment on Nucleic Acid [4]. Also, the EC50 with Nucleic Acid [2] amounted to 4.3 µM. Moreover, the Binding Decrease in the experiment on Nucleic Acid [3] is 63%.
As to `Cc1cccn2c(=O)c3cc(C(=O)NCCc4ccccc4)c(=N)n(CCc4ccccc4)c3nc12`, the shift in melting temperature (ΔTm) was 0 °C with Nucleic Acid [1] and 10 °C in the experiment on Nucleic Acid [4]. Also, in experiment [5], the CC50 was over 25 µM. Moreover, the half-maximal effective concentration (EC50) with Nucleic Acid [2] was 7.7 µM. In addition, the Binding Decrease in the experiment on Nucleic Acid [3] was 22%.
The matching figures for `Cc1ccc(Nc2nc(N)nc(CN3CCC(Cc4ccccc4)CC3)n2)cc1`: over 45 °C, 0 °C, 26 µM, 5.5 µM and 32%.
Turning to `Cn1cc(NC(=O)c2cc(NC(=O)CNC(=N)N)cn2C)cc1C(=O)NCCC(=N)N` [NETROPSIN], the ΔTm in the experiment with Nucleic Acid [1] was 45 °C; in the experiment with Nucleic Acid [4], 0 °C. In addition, the EC50 with Nucleic Acid [2] was found to be 5.1 µM. The Binding Decrease in the experiment on Nucleic Acid [3] was determined as 32%.
As to `CC(C)c1ccc(CNc2ccc3c(c2)ncn3C)cc1`, the ΔTm is over 45 °C in the experiment with Nucleic Acid [1] and 0 °C in the experiment with Nucleic Acid [4]. The CC50 in experiment [5] was 10 µM. Moreover, the half-maximal effective concentration (EC50) in the experiment with Nucleic Acid [2] stood at 4.4 µM. The Binding Decrease with Nucleic Acid [3] came to 32%.
On to `CCc1ccc(C2NCc3ccccc3-n3cccc32)cc1` (stereo not drawn), for which the shift in melting temperature (ΔTm) in the experiment with Nucleic Acid [1] is over 45 °C; with Nucleic Acid [4], 0 °C. Also, the CC50 in experiment [5] worked out at 35 µM. The EC50 in the experiment on Nucleic Acid [2] worked out at 9.4 µM. Besides, in the experiment with Nucleic Acid [3], the Binding Decrease was determined as 36%.
The matching figures for `CC(C)c1ccc(CNCCC(c2ccccc2)c2ccco2)cc1` (stereo not drawn): over 45 °C, 0 °C, 13 µM, 13.5 µM and 34%.
The matching figures for `CCc1ccc2c(C)nc(NC3=NC(C)(C)C=C(C)N3)nc2c1`: 10 °C, 0 °C, 2.6 µM, 7.7 µM and 40%.
Regarding `CCOC(=O)Cn1c(=N)n(CCOc2cccc(C)c2)c2ccccc21`, the ΔTm is over 45 °C in the experiment on Nucleic Acid [1] and 0 °C in the experiment with Nucleic Acid [4]. Further, the CC50 in experiment [5] was over 50 µM. Moreover, the 50% effective concentration (EC50) in the experiment with Nucleic Acid [2] worked out at 7.7 µM. Also, the Binding Decrease in the experiment with Nucleic Acid [3] came to 46%.

Source of the values: ChEMBL document CHEMBL1154974, “Semi-automated high-throughput fluorescent intercalator displacement-based discovery of cytotoxic DNA binding agents from a large compound library” (Bioorg Med Chem Lett, 2010).
